The results in this text go back to ChEMBL document CHEMBL4028864 (J Med Chem, 2017).

One data set deals with HEL 92.1.7. In words: cells. The class given is functional, cell-based. Conditions: Homo sapiens, HEL 92.1.7, 36 h.
The target in data set [1] is NUAK family SNF1-like kinase 2 (Homo sapiens) (UniProt Q9H093). In words: Inhibition of wild type human SNARK (P22 to A333 residues) expressed in mammalian cells assessed as residual activity at 1 uM by KINOMEscan assay relative to control. It is filed as cell-based.
The target of data set [2] is Rho-associated protein kinase 2 (Homo sapiens) (UniProt O75116). In words: Inhibition of wild type human ROCK2 (M1 to T431 residues) expressed in mammalian cells assessed as residual activity at 1 uM by KINOMEscan assay relative to control. The class given is cell-based.
The subject of another data set is OPM-2. In words: Antiproliferative activity against human OPM2 cells after 48 hrs by CellTiter-Glo luminescent assay. The class given is functional, cell-based. Conditions: OPM-2, 48 h. On the technique in general: Cellular ATP, detected with luciferase, serves as a proxy for viable cell number.
Data set [3] deals with SRSF protein kinase 3 (Homo sapiens) (UniProt Q9UPE1). In words: Inhibition of wild type human SRPK3 (P41 to P567 residues) expressed in bacterial cells assessed as residual activity at 1 uM by KINOMEscan assay relative to control. The class given is cell-based.
Sequence of SRSF protein kinase 3 (Homo sapiens) (Q9UPE1 whole entry, the tested form may be a part): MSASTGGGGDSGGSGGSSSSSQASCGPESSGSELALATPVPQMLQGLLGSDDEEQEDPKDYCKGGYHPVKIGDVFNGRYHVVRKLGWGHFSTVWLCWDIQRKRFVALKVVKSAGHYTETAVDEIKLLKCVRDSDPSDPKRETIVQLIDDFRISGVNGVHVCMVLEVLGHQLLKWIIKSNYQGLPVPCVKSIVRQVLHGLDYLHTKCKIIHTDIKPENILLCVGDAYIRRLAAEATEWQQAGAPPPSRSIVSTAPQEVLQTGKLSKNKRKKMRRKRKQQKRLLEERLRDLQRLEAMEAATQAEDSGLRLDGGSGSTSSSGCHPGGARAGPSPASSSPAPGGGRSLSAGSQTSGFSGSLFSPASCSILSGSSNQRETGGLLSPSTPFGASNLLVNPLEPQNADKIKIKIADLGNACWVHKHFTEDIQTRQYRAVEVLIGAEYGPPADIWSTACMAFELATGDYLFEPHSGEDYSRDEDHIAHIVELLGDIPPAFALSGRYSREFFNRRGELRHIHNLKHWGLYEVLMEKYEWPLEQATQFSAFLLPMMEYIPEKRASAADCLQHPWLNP
Data set [4] can be described thus: Terminal half life in Wistar rat at 1 mg/kg, iv by LC-MS/MS analysis. It is filed as ADME, organism-based. Conditions: in vivo, read-out: beta t1/2 (converted). The procedure, abridged:
(§1)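 Wistar rats given a single 1 mg/kg iv dose. Plasma concentration–time profiles were plotted as mean ± SEM and sampled through 24 h postdose. Values were taken from the iv profile.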

Data set [5] addresses Polyamine deacetylase HDAC10 (Homo sapiens, UniProt Q969S8). In words: Inhibition of human HDAC10 using fluorogenic peptide from p53 residues 379 to 382 as substrate in presence of ATP. An outline of the steps: (§2)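 HDAC enzyme inhibition was run by a contract laboratory.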
The nature of data set [6]: Cmax in Wistar rat at 5 mg/kg, po administered via gavage by LC-MS/MS analysis. The class given is ADME, organism-based. The note with it: in vivo. On the set-up: dose 5 mg/kg, route oral. An outline of the steps: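 Wistar rats given a single 5 mg/kg oral dose. Plasma concentration–time profiles were plotted as mean ± SEM and sampled through 24 h postdose.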
A further data set concerns the target Histone deacetylase 1 (Homo sapiens, UniProt Q13547). In words: Inhibition of C-terminal FLAG His tagged full length human recombinant HDAC1 (1 to 482 residues) expressed in baculovirus infected sf21 cells using RHKKAc as substrate in presence of ATP.
In a further data set the target is Histone deacetylase 5 (Homo sapiens, UniProt Q9UQL6). In words: Inhibition of C-terminal His tagged human recombinant HDAC5 (657 to 1123 residues) expressed in Baculovirus infected insect cells in presence of ATP. An outline of the steps: as §2
The nature of another data set: cells. The class given is ADME, cell-based. Conditions: Homo sapiens, AC10, 24 h.
Data set [7] has as its target Histone deacetylase 4 (Homo sapiens) (UniProt P56524). In words: Inhibition of N-terminal GST tagged/C-terminal His tagged human recombinant HDAC4 (627 to 1084 residues) expressed in Baculovirus infected insect cells in presence of ATP. Conditions: concentration not given here. The procedure, abridged:
as §2

The target in data set [8] is Protein deacetylase HDAC6 (Homo sapiens) (UniProt Q9UBN7). In words: Inhibition of HDAC6 in human MOLM14 cells assessed as increase in acetylated tubulin level up to 3 uM after 16 hrs by immunoblotting analysis. The class given is cell-based. An outline of the steps: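 KMS-12-BM and MOLM-14 cells were treated for 16 h and then lysed. Acetylated tubulin was detected by immunoblotting, and membranes were reprobed for total tubulin as loading control.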
Sequence of Protein deacetylase HDAC6 (Homo sapiens) (Q9UBN7 whole entry): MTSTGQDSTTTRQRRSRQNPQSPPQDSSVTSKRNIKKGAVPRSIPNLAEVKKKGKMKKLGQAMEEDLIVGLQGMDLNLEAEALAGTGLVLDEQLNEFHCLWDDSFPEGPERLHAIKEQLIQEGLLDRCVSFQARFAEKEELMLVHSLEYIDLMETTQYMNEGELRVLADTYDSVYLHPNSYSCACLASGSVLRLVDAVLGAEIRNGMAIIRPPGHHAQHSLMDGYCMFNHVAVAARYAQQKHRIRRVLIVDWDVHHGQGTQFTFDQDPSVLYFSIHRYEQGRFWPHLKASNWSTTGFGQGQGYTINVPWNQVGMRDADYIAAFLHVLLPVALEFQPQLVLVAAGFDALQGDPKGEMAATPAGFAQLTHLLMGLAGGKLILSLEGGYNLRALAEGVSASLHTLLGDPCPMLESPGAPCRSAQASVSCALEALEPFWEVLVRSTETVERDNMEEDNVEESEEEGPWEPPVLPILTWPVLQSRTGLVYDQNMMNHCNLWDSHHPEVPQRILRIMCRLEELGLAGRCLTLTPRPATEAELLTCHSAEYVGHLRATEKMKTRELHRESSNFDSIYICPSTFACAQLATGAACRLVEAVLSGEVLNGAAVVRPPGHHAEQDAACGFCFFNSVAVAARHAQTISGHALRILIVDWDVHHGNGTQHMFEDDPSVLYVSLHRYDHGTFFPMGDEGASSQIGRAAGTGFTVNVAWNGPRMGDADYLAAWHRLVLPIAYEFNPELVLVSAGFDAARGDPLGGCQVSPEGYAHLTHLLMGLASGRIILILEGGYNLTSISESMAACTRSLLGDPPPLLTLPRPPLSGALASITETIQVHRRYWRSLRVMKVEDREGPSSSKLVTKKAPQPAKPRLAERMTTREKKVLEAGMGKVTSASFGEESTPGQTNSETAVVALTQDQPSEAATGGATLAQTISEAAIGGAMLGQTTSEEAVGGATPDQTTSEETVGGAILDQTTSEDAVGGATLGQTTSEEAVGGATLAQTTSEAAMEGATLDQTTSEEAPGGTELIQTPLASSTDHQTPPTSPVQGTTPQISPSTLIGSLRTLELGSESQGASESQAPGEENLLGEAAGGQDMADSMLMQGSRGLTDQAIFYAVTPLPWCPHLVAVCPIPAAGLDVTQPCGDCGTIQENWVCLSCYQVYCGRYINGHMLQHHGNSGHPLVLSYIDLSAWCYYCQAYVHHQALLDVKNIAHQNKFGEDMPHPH
(In general: A western blot detects proteins with antibodies after separation by electrophoresis.)

Data set [9] is described as follows: Thermodynamic aqueous solubility of the compound at pH 7.4 after 3 hrs by UV absorbance based assay. It is filed as physicochemical. The note with it: read-out: Therm_solubility. An outline of the steps: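 A 20 mM DMSO stock was diluted 1:100 into pH 7.4 PBS, then shaken at 250 rpm for 3 or 24 h at 22.5 ± 2.5 °C. The mixture was filtered and the filtrate diluted with acetonitrile/universal buffer. Absorbance was read at 310 nm against a 6.25–200 μM calibration curve, in triplicate.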

The nature of data set [10]: Clearance in Wistar rat at 1 mg/kg, iv by LC-MS/MS analysis. The class given is ADME, organism-based. Conditions: in vivo. An outline of the steps:
as §1

Data set [11] concerns the target Inhibitor of nuclear factor kappa-B kinase subunit beta (Homo sapiens) (UniProt O14920). In words: Inhibition of wild type human IKKbeta (M1 to S756 residues) expressed in mammalian cells assessed as residual activity at 1 uM by KINOMEscan assay relative to control. It is filed as cell-based.
Data set [12] in a line: Cytotoxicity against human AC10 cells assessed as cell viability at 100 uM after 24 hrs by CellTiter-Glo assay relative to control. It is filed as cell-based. The note with it: read-out: Activity. The procedure, abridged:
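AC10 human cardiomyocytes seeded at 5000 cells/well the day before treatment. Cells were exposed for 24 h at 37 °C to a range of 0.315–100 μM final (0.5% DMSO). Viability was read by CellTiter-Glo luminescence.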

A short description of data set [13]: AUC (0 to infinity) in Wistar rat at 1 mg/kg, iv by LC-MS/MS analysis. It is filed as ADME, organism-based. On the set-up: dose 1 mg/kg, time infinity, route intravenous. The note with it: in vivo. An outline of the steps:
as §1

Converted amounts (≈) assume the structure as drawn. The source made the active and inactive calls. No cut-off for these calls is given here.

Sequence of Inhibitor of nuclear factor kappa-B kinase subunit beta (Homo sapiens) (O14920 whole entry, the tested form may be a part): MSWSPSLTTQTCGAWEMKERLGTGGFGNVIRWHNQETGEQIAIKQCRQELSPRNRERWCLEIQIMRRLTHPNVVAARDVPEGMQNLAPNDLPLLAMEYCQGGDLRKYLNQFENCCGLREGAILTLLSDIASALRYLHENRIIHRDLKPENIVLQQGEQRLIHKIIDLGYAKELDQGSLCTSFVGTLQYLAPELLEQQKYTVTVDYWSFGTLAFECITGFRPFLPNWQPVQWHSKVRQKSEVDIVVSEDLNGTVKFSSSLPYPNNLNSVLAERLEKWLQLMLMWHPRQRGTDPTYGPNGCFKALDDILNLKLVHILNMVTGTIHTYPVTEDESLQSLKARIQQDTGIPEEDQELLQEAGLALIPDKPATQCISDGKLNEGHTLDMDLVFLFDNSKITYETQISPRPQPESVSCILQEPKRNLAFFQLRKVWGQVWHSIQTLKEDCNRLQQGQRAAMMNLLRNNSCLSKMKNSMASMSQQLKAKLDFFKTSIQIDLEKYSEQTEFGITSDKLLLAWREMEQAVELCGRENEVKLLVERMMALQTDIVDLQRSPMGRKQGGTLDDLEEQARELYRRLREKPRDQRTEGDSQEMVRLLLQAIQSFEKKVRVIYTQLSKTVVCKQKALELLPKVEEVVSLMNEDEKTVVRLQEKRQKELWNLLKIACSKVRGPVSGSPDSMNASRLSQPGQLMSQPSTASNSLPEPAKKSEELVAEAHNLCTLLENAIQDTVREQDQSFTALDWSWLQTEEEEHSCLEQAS
Sequence of Histone deacetylase 1 (Q13547 whole entry, the tested form may be a part): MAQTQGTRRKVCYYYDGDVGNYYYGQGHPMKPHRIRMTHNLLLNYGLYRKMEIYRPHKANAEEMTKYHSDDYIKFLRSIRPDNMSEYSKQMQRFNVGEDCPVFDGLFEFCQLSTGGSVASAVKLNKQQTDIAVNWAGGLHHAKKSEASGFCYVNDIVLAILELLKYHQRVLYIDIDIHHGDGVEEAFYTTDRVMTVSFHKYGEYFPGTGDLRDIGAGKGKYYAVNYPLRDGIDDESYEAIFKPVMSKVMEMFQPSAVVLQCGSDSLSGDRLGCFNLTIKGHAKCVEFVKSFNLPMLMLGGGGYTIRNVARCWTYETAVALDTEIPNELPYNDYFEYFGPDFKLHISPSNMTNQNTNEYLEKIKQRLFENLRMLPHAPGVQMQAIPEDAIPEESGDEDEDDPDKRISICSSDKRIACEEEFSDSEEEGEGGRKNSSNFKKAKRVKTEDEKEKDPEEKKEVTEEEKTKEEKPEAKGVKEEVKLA
Sequence of Polyamine deacetylase HDAC10 (Q969S8 whole entry, the tested form may be a part): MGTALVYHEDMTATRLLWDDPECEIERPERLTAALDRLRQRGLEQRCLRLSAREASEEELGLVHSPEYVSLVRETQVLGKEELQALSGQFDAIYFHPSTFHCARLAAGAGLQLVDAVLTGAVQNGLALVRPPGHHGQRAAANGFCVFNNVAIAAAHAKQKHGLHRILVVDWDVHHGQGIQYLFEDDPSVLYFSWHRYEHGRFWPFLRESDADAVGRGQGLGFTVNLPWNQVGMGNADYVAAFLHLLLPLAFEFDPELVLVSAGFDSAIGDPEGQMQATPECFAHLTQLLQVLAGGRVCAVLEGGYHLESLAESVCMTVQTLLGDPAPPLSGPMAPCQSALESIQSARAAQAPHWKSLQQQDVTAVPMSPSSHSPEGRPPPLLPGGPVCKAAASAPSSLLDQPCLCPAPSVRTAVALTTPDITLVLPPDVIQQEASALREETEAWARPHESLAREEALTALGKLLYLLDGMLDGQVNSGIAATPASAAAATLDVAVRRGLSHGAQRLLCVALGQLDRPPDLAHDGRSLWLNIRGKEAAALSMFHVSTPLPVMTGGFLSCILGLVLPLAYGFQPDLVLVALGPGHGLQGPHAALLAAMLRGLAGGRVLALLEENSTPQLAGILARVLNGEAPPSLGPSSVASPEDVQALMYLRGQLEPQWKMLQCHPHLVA
Sequence of Histone deacetylase 4 (Homo sapiens) (P56524 whole entry, the tested form may be a part): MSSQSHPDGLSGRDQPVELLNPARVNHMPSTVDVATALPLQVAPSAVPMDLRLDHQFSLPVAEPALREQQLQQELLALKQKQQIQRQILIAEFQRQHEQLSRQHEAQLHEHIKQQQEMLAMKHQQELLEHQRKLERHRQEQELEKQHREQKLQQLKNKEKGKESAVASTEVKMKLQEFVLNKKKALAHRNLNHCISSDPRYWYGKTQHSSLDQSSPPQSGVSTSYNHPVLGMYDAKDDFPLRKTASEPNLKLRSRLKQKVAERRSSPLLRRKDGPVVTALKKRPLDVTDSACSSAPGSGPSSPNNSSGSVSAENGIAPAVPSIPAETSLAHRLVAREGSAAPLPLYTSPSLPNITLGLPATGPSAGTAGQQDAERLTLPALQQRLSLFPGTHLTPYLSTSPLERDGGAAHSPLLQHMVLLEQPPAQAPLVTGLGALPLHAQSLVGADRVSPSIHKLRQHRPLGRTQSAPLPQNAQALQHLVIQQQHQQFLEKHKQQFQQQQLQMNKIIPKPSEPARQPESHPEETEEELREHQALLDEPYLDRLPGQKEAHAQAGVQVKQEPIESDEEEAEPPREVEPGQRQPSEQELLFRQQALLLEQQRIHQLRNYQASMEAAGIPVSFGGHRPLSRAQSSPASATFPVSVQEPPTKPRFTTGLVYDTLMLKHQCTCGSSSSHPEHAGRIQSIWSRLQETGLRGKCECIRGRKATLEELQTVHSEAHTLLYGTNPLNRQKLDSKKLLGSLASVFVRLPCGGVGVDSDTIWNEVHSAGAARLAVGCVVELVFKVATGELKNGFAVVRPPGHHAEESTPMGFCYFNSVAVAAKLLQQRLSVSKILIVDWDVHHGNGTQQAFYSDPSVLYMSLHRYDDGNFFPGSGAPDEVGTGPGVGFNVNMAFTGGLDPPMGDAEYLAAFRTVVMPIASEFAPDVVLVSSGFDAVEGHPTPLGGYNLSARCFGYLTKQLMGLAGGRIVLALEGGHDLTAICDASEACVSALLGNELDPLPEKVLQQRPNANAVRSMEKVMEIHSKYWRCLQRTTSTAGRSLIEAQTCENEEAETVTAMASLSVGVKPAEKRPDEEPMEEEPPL

Turning to `O=C(CCCCCCn1cc(-c2ncnc3[nH]ccc23)cn1)NO`, the IC50 – broadly, the point on the concentration scale where inhibition reaches its midpoint – is 1330 nM in the data set on HEL 92.1.7; 2160 nM with OPM-2; 19 nM in [5]; 6.9 nM on Histone deacetylase 1; 10500 nM on Histone deacetylase 5; above 100000 nM in “cells”. Also, the Activity amounted to 7.5% in data set [1], 29% in data set [2], 18% in [3] and 30% in [11]. In addition, the half-life in [4] was 21 min. Also, in data set [6], the Cmax (in general, the maximum level reached in the sampled fluid or tissue) was determined as 15.9 ng/mL. Also, in [7], the inhibition (commonly the share of the control response that was lost under treatment) came to 23%. Besides, the inhibition result in [8] was “Active”. The solubility thermodynamic at 3 h in data set [9] was 66.2 µg/mL (≈ 202 µM). Besides, the clearance (usually the volume of plasma or blood freed of the substance per unit of time) in data set [10] was determined as 95.1 mL/min/kg. Further, in data set [12], the viability at 24 h, 100 µM stood at 56%. In addition, the AUC(0-inf) (as a rule, the area under the concentration-time curve extrapolated to infinity) in [13] was 175 ng·h/mL.
